pIC50, pKi: −log10 of the molar value.

A short description of assay [1]: Ratio of antagonistic activity treated/control in Mice; antinociceptive effect of morphine opioid agonist in Mice. It is filed as functional. Summed up:
(§1)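 Tail-flick test in Swiss Webster mice. The antagonist was given sc at 6.2 μmol/kg, timed so its 30 min peak fell at the centre of the observation period. Morphine and U-50488 were given sc (μmol/kg) and DPDPE icv (nmol/mouse). Agonist ED50 was found in control and treated mice and expressed as the treated/control ED50 ratio.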

For assay [2], the target named is Delta-type opioid receptor (Homo sapiens) (UniProt P41143). Nature of the assay: Selectivity ratio between Ke value to that of DAMGO (using DADLE as agonist; delta agonist/DAMGO). Format: functional. Summed up: (§2)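 Ke values came from IC50 ratios (n ≥ 3) in GPI and MVD, with antagonist preincubated 15 min. Ke = [antagonist]/(IC50 ratio − 1). The reported ratio is Ke against a κ agonist (EK, U-50488) or δ agonist (DADLE, DPDPE) divided by Ke against DAMGO.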
Sequence of Delta-type opioid receptor (Homo sapiens) (P41143 whole entry): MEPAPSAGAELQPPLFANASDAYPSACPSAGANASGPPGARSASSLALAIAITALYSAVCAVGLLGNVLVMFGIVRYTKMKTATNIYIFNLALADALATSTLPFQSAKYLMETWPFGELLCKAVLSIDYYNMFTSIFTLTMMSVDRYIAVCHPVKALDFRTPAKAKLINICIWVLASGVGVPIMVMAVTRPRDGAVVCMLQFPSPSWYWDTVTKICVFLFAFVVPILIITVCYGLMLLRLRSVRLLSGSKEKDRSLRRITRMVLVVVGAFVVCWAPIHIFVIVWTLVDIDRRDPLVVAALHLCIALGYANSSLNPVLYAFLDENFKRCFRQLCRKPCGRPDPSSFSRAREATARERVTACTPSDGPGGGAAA

For assay [3], the target named is T1, Opioid receptors; mu & kappa (Homo sapiens) (UniProt P41145+P35372). Briefly: Selectivity ratio between kappa and mu opioid receptor from guinea pig brain membrane. Summed up: (§3)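 Competition binding against radioligands in guinea pig brain membranes. μ sites used [3H]DAMGO. κ sites used [3H]EK with 1 μM DAMGO, and δ sites used [3H]DADLE with 1 μM DAMGO. Ki is the geometric mean of three replicates. Selectivity is given as δ/μ and κ/μ Ki ratios.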
T1 sequence (P35372 whole entry, looked up): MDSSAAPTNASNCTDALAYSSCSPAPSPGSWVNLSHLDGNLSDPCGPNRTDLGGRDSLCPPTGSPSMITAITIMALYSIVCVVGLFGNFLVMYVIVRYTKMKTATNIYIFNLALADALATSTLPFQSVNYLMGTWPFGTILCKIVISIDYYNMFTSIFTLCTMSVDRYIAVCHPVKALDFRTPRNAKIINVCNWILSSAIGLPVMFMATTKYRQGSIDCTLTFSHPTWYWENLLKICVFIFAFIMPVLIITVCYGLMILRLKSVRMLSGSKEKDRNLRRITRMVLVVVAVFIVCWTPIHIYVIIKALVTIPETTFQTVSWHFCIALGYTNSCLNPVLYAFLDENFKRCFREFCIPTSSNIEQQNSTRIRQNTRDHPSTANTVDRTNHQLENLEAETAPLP
T1 sequence (P41145 whole entry, looked up): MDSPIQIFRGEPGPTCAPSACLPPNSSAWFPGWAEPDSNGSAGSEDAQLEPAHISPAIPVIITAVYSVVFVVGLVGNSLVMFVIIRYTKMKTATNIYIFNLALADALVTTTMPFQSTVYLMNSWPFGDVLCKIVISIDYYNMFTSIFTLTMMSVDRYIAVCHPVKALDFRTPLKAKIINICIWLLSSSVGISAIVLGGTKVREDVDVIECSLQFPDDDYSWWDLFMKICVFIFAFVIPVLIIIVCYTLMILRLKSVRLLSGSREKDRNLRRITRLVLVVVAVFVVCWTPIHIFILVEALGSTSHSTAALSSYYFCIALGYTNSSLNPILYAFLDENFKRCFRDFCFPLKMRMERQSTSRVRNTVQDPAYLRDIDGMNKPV

The nature of assay [4]: Ratio of antagonistic activity of treated/control; antinociceptive effect of U-50488 opioid agonist in Mice. Format: functional. In outline:
as §1

The target of assay [5] is Delta-type opioid receptor (Homo sapiens) (UniProt P41143). Nature of the assay: Ke value was obtained from IC50 ratio value when compared with delta opioid agonist in […] using DPDPE as radioligand. It is filed as functional, tissue-based. The note with it: target entry is the homologue from another species.
Assay [6] is described as follows: Mu opioid activity was evaluated on electrically stimulated guinea pig ileum by using morphine(M) as standard. Format: tissue-based. Summed up: (§4)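 Antagonism was tested on electrically stimulated guinea pig ileum (morphine, EK, DAMGO, U-50488) and mouse vas deferens (DADLE, DPDPE). Antagonist (usually 100 nM, some at 20 nM) was incubated 15 min before agonist. IC50 ratio is agonist IC50 with antagonist over control IC50 in the same preparation. Ke = [antagonist]/(IC50 ratio − 1). Three or more replicates were run. Selectivity is given as Ke ratios.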

Assay [7] deals with Mu-type opioid receptor (Cavia porcellus) (UniProt P97266). Nature of the assay: Ke value was obtained from IC50 ratio value when compared with Opioid receptor mu 1 agonist in Guinea pig Ileum using DAMGO as radioligand. It is filed as functional, tissue-based. In outline:
as §4

Assay [8] concerns the target Delta-type opioid receptor (Mus musculus) (UniProt P32300). Nature of the assay: Ke value was obtained from IC50 ratio value when compared with delta opioid agonist in MVD preparations using DADLE as radioligand. Format: functional. In outline:
as §4

Assay [9] has as its system Mus musculus. Nature of the assay: Antagonistic activity after […] with a peak time of 30 mins in mice (using DPDPE as agonist, delta selective). Format: functional. In outline:
as §1

Assay [10] deals with Delta-type opioid receptor (Homo sapiens) (UniProt P41143). Briefly: Selectivity ratio between Ke value to that of DAMGO (using DPDPE as agonist; delta agonist/DAMGO). It is filed as functional. Summed up: as §2
Assay [11] has as its target T2, Mu-type opioid receptor (Cavia porcellus, UniProt P97266). Briefly: Binding affinity against Opioid receptor mu 1 in Guinea pig brain membranes. It is filed as cell membranes, Membrane. Summed up: as §3
The target in assay [12] is Kappa-type opioid receptor (Homo sapiens) (UniProt P41145). Briefly: Selectivity ratio between Ke value to that of DAMGO (using EK as agonist; k agonist/DAMGO). Format: functional. In outline: as §2
Sequence of Kappa-type opioid receptor (Homo sapiens) (P41145 whole entry): as the sequence (P41145 whole entry, looked up) above
Assay [13] relates to Delta-type opioid receptor. Nature of the assay: Delta opioid activity on Mouse vas deference using DADLE as standard. In outline: as §4
Assay [14] deals with Kappa-type opioid receptor (Homo sapiens) (UniProt P41145). Nature of the assay: Selectivity ratio between Ke value to that of DAMGO (using U-50488 as agonist; k agonist/DAMGO). Format: functional. In outline: as §2
Assay [15] deals with Mus musculus. Nature of the assay: Antagonistic activity after subcutaneous administration (6.2 umol/kg) with a peak time of 30 mins in mice (using U-50488 as agonist, kappa selective). The note with it: sc, 0.5 h. Format: functional. Summed up:
as §1

Assay [16] concerns the target Kappa-type opioid receptor (Cavia porcellus) (UniProt P41144). Nature of the assay: Ke value was obtained from IC50 ratio value when compared with kappa opioid agonist in Guinea pig Ileum using EK as radioligand. Format: functional, tissue-based. Summed up:
as §4

Assay [17] can be described thus: Kappa opioid activity was evaluated on electrically stimulated guinea pig ileum by using ethylketazocine (EK) as standard. It is filed as tissue-based. In outline:
as §4

For assay [18], the target named is T1, Opioid receptors; mu & kappa (Homo sapiens). Nature of the assay: Selectivity ratio between kappa to that of mu opioid receptor. It is filed as protein assay. Summed up:
as §4

The target in assay [19] is T3, Opioid receptors; mu & delta (Homo sapiens) (UniProt P41143+P35372). Briefly: Selectivity ratio between delta to that of mu opioid receptor. It is filed as protein assay. In outline:
as §4

Assay [20] has as its target T4, Kappa-type opioid receptor (Cavia porcellus, UniProt P41144). Briefly: Binding affinity against Kappa Opioid receptor in Guinea pig brain membranes. It is filed as cell membranes, Membrane. Summed up: as §3
Assay [21] in a line: Ratio of antagonistic activity of treated/control; antinociceptive effect of DPDPE opioid agonist in Mice. It is filed as functional. In outline:
as §1

Assay [22] deals with Kappa-type opioid receptor (Cavia porcellus) (UniProt P41144). Nature of the assay: Ke value was obtained from IC50 ratio value when compared with Opioid receptor kappa 1 agonist in Guinea pig Ileum using U-50488 as radioligand. It is filed as functional, tissue-based. In outline:
as §4

In assay [23] the target is T3, Opioid receptors; mu & delta (Homo sapiens). Briefly: Selectivity ratio between delta and mu opioid receptor from guinea pig brain membrane. In outline: as §3
Assay [24] relates to Mus musculus. Briefly: Antagonistic activity after subcutaneous administration (6.2 umol/kg) with a peak time of 30 mins in mice (using morphine as agonist, mu selective). Format: functional. Particulars: sc, 0.5 h. In outline:
as §1

Assay [25] concerns the target Kappa-type opioid receptor (Cavia porcellus) (UniProt P41144). Nature of the assay: Ke value was obtained from IC50 ratio values when compared with Opioid receptor kappa 1 agonist in Guinea pig Ileum using EK as radioligand. Format: functional, tissue-based. Summed up:
as §4

The target of assay [26] is Mu-type opioid receptor (Cavia porcellus) (UniProt P97266). Briefly: Ke value is obtained from IC50 ratio value when compared with Opioid receptor mu 1 agonist in Guinea pig Ileum using DAMGO as radioligand. Format: functional, tissue-based. Summed up:
as §4

In assay [27] the target is Delta-type opioid receptor (Mus musculus) (UniProt P32300). Briefly: Ke value is obtained from IC50 ratio values when compared with delta opioid agonists in MVD preparations using DADLE as radioligand. It is filed as functional. In outline: as §4
Sequence of Delta-type opioid receptor (Mus musculus) (P32300 whole entry): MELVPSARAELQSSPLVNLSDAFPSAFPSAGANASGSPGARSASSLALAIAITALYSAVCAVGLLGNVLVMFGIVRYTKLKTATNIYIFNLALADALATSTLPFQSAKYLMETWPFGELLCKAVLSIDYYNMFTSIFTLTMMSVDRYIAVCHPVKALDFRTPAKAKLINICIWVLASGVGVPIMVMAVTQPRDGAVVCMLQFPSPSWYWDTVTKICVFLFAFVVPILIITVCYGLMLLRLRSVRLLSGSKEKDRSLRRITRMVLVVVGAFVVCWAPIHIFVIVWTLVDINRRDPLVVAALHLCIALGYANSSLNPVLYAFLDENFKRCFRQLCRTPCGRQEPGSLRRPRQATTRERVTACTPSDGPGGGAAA
Assay [28] deals with T2, Mu-type opioid receptor. Briefly: Opioid receptor mu 1 antagonistic activity in guinea pig ileum. Format: functional, tissue-based. Summed up: as §4
Assay [29] has as its target T4, Kappa-type opioid receptor. Briefly: Binding affinity against Opioid receptor kappa 1 in Guinea pig brain membranes. It is filed as cell membranes, Membrane. In outline: as §3
The nature of assay [30]: Selectivity ratio between morphine and ethylketazocine potencies in GPI and MVD preparations. In outline: as §4
The nature of assay [31]: Selectivity ratio between DADLE and ethylketazocine potencies in GPI and MVD preparations. In outline: as §4

T3 sequence (P35372 whole entry, looked up): as the sequence (P35372 whole entry, looked up) above
T3 sequence (P41143 whole entry, looked up): as the sequence (P41143 whole entry) above
Sequence of Mu-type opioid receptor (Cavia porcellus) (P97266 whole entry): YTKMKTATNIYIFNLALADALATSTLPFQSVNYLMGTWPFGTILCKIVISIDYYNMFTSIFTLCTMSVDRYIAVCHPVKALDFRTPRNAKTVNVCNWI
T2 sequence (P97266 whole entry): as above
Sequence of Kappa-type opioid receptor (Cavia porcellus) (P41144 whole entry): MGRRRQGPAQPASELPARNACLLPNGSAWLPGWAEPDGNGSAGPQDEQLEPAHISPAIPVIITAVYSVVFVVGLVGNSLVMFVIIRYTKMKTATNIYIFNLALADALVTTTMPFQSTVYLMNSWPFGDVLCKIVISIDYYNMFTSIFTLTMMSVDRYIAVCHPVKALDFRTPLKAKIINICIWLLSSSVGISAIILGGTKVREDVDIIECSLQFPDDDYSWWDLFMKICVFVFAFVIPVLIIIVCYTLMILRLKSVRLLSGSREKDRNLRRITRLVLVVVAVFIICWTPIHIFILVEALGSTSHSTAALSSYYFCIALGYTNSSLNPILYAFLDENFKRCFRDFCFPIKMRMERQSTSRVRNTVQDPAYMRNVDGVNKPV
T4 sequence (P41144 whole entry): as above

`NC1=NC([C@]2(N)CC[C@@]3(O)[C@H]4Cc5ccc(O)c6c5C3(CCN4CC3CC3)[C@H]2O6)=N[C@]12CC[C@@]1(O)[C@H]3Cc4ccc(O)c5c4C1(CCN3CC1CC1)[C@H]2O5`: the ED50 ratio in assay [1] was 4; in [4] it was 0.72; in assay [21], 0.66. Moreover, the Ke ratio is 814 in [2]; 90 in assay [3]; 943 in assay [10]; 171 in [12]; 67 in [14]; 40 in assay [18]. The results for the Ke ratio in [19] and in assay [23] were 184 and 187, respectively. Further, the Ke in assay [5] worked out at 66 nM; in assay [7] it was 0.07 nM; in assay [8] it was 57 nM; in [16], 12 nM; in assay [22], 4.7 nM. Also, the IC50 ratio was 65 in [6], 2.8 in assay [13] and 9.1 in assay [17]. Besides, the values for the ED50 in the assay with Mus musculus [9], in the assay with Mus musculus [15] and with Mus musculus [24] were 16 nM mouse-1, 25.6 µmol/kg and 68.7 µmol/kg, respectively. In addition, the pKi (commonly −log10 of the Ki, conventionally taken in molar units) at Mu-type opioid receptor [11] is 9.01; in assay [20], 7.06.

In the case of `N[C@]1(C(=O)O)CC[C@@]2(O)[C@H]3Cc4ccc(O)c5c4C2(CCN3CC2CC2)[C@H]1O5`, the Ke in assay [25] was 19 nM; in assay [26] it was 0.65 nM; in [27], 139 nM. Also, the IC50 ratio in assay [6] was found to be 154; in assay [13], 1.7; in [17], 6.2. Besides, the Ke selectivity ratio in assay [18] turned out to be 30; in [19] it was 214.

With `O=C1NC(=O)[C@@]2(CC[C@@]3(O)[C@H]4Cc5ccc(O)c6c5[C@@]3(CCN4CC3CC3)[C@H]2O6)N1`, at Mu-type opioid receptor [28], the pIC50 (in general, the negative decadic logarithm of the IC50, by convention in mol/L) was 7.15.

In the case of `N[C@@]1(C2=NC(=O)[C@@]3(CC[C@@]4(O)[C@H]5Cc6ccc(O)c7c6C4(CCN5CC4CC4)[C@H]3O7)N2)CC[C@@]2(O)[C@H]3Cc4ccc(O)c5c4C2(CCN3CC2CC2)[C@H]1O5`, the Ke ratio in assay [3] came to 5; in assay [23], 151. Further, in [26], the Ke was 0.46 nM. For the same compound, the IC50 ratio in assay [6] is 11.8; in assay [13] it was 0.87; in assay [17] it was 1.1. In assay [29], this compound had a pKi of 8.24.

On to `CC(=O)NC1=NC([C@]2(NC(C)=O)CC[C@@]3(O)[C@H]4Cc5ccc(O)c6c5C3(CCN4CC3CC3)[C@H]2O6)=N[C@]12CC[C@@]1(O)[C@H]3Cc4ccc(O)c5c4C1(CCN3CC1CC1)[C@H]2O5`, for which the Ke amounted to 44 nM in assay [25] and 1.9 nM in assay [26]. The Ke ratio in assay [30] was found to be 23. Further, the IC50 ratio in assay [6] was determined as 11.7; in assay [13], 1.4; in [17], 3.3.

With `N=C(N)[C@]1(N)CC[C@@]2(O)[C@H]3Cc4ccc(O)c5c4[C@@]2(CCN3CC2CC2)[C@H]1O5`, the pIC50 against Mu-type opioid receptor [28] was 7.74.

With `NC(=O)[C@]1(N)CC[C@@]2(O)[C@H]3Cc4ccc(O)c5c4C2(CCN3CC2CC2)[C@H]1O5`, the Ke turned out to be 44 nM in assay [25] and 9.8 nM in assay [26]. In addition, the IC50 ratio in [6] was 11.2; in assay [13], 0.89; in assay [17], 3.3. In addition, the Ke ratio in assay [18] turned out to be 4.5.

On to `N#C[C@@]1(N)CC[C@@]2(O)[C@H]3Cc4ccc(O)c5c4C2(CCN3CC2CC2)[C@H]1O5`, for which the Ke in assay [25] stood at 6 nM; in assay [26] it was 1.3 nM; in assay [27], 67 nM. Further, the Ke ratio is 4.7 in assay [30] and 52 in [31]. Also, the values for the IC50 ratio in [6], in [13] and in assay [17] were 79, 2.5 and 17.5, respectively.

`N[C@@]1(C(=O)O)CC[C@@]2(O)[C@H]3Cc4ccc(O)c5c4C2(CCN3CC2CC2)[C@H]1O5`: the Ke in assay [25] was 10 nM; in [26] it was 27 nM. Further, the IC50 ratio in [6] stood at 4.8; in assay [13], 1.1; in assay [17] it was 1.9.
